Source: ChEMBL document CHEMBL2331117 (J Med Chem, 2013)

Tests used:
[1] = test system: Mus musculus; experiment: In vivo inhibition of mTORC1-mediated phosphorylation of pS6 at (serine 240/244) in human PC3 cells xenografted into athymic nude mouse at 100 mg/kg, po after 1 hr by Western blotting analysis relative to control; assay type: functional; conditions: PC-3, 1 h
Outline: (§1)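 PC-3 cells grown in DMEM with 20% FBS were implanted subcutaneously at 3 × 10^6 cells in ice-cold HBSS into the hindflank of 5−8 week old male nude mice. At tumor size 200−500 mg, mice received a single oral dose of 100 mg/kg. Plasma and tumors were collected at 1, 4, 8, 16, 24 and 32 h. Tumor lysates from each group (n = 5) were pooled. Phospho-proteins were quantified by Western blot and normalized to α-tubulin.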

[2] = Plasma concentration in mouse at 100 mg/kg, po after 1 hr; assay type: ADME, organism-based; parameters: dose 100 mg/kg, route oral
[3] = test system: Mus musculus; experiment: In vivo inhibition of mTORC1-mediated phosphorylation of p70S6K at […] in human PC3 cells xenografted into athymic nude mouse at 100 mg/kg, po after 24 hrs by Western blotting analysis relative to control; assay type: functional; conditions: PC-3, 24 h; outline: as §1
[4] = Oral bioavailability in CD rat at 3 mg/kg; assay type: ADME, organism-based; conditions: in vivo
Outline: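 For single-dose PK, compound was given intravenously and by oral gavage as a solution in EPW (5% ethanol/45% PEG400/water + 1:2 HCl m/m). Doses were 10 mg/kg in female athymic nude mice and 3 mg/kg in female CD rats and male beagle dogs.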

[5] = Clearance in cynomolgus monkey at 3 mg/kg, iv; assay type: ADME, organism-based, Macaca fascicularis; parameters: dose 3 mg/kg, route intravenous; conditions: in vivo
Outline: (§2)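 Single-dose PK: female athymic nude mice (10 mg/kg), female CD rats and male beagle dogs (3 mg/kg), male cynomolgus monkeys (3 mg/kg), given iv and by oral gavage. Solution in EPW (5% ethanol/45% PEG400/water), with 1:2 HCl (m/m) for mouse, rat and dog and 1:1.5 HCl (m/m) for monkey. Plasma levels followed over 24 h.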

[6] = test system: Mus musculus; experiment: Toxicity in athymic nude mouse assessed as body weight loss at 100 mg/kg, po relative to control; assay type: organism-based; parameters: dose 100 mg/kg, route oral; conditions: in vivo
[7] = test system: Mus musculus; experiment: In vivo inhibition of mTORC1-mediated phosphorylation of p70S6K at […] in human MCF7 cells xenografted into athymic nude mouse at 100 mg/kg, po after 1 hr by Western blotting analysis relative to control; assay type: functional; conditions: MCF7, 1 h
Outline: (§3)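 MCF-7 cells (DMEM, 10% FBS) were implanted subcutaneously at 5 × 10^6 cells in 50% cold HBSS/50% growth-factor-reduced matrigel into the hindflank of 5−8 week old female nude mice. At tumor size 40−150 mg, mice received a single oral dose of 100 mg/kg. Tumor lysates were pooled per group. Phospho-AKT (S473, T308), p70S6K (T389), S6 (S240/244) and 4E-BP1 (T37/46) were measured by Western blot normalized to α-tubulin.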

[8] = target: Cytochrome P450 3A4 (Homo sapiens, UniProt P08684); experiment: Inhibition of CYP3A4 (unknown origin); assay type: ADME
Cytochrome P450 3A4, sequence (P08684 whole entry): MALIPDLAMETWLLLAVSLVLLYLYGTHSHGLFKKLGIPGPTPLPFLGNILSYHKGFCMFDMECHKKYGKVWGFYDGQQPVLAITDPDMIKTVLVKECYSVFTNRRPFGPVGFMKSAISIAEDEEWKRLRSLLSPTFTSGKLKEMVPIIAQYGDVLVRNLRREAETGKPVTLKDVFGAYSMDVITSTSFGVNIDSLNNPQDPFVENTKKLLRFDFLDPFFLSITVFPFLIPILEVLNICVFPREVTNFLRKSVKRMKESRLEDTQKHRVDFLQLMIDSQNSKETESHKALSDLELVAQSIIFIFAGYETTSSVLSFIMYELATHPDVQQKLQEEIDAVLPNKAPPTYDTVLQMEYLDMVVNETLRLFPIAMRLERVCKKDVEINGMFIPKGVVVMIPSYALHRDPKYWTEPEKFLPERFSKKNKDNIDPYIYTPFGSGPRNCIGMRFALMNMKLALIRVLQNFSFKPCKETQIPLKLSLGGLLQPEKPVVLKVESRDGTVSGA

[9] = Half life in CD rat at 3 mg/kg, iv; assay type: ADME, organism-based; parameters: dose 3 mg/kg, route intravenous; conditions: in vivo; outline: as §2
[10] = test system: Mus musculus; experiment: In vivo inhibition of mTORC2-mediated phosphorylation of AKT at serine 473 in human MCF7 cells xenografted into athymic nude mouse at 100 mg/kg, po after 1 hr by Western blotting analysis relative to control; assay type: functional; conditions: MCF7, 1 h; outline: as §3
[11] = test system: Mus musculus; experiment: In vivo inhibition of mTORC1-mediated phosphorylation of 4EBP1 at ([…]) in human MCF7 cells xenografted into athymic nude mouse at 100 mg/kg, po after 16 hrs by Western blotting analysis relative to control; assay type: functional; conditions: MCF7, 16 h
[12] = test system: Mus musculus; experiment: In vivo inhibition of mTORC2-mediated phosphorylation of AKT at […] in human PC3 cells xenografted into athymic nude mouse at 100 mg/kg, po after 32 hrs by Western blotting analysis relative to control; assay type: functional; conditions: PC-3, 32 h
Outline: (§4)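 Human PC-3 cells were implanted subcutaneously into the hindflank of male nude mice aged 5−8 weeks, at 3 × 10^6 cells (passages 10−14, >95% viability) in ice-cold HBSS. At a tumor size of 200−500 mg, mice got one oral 100 mg/kg dose. Tumors were taken at 1, 4, 8, 16, 24 and 32 h. Lysates (n = 5 per group) were pooled, and phospho-AKT (T308) was read by Western blot, normalized to α-tubulin.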

[13] = target: T1, Cytochrome P450 2C8 (Homo sapiens, UniProt P10632); experiment: Inhibition of CYP2C8 (unknown origin); assay type: ADME
T1 sequence (P10632 whole entry): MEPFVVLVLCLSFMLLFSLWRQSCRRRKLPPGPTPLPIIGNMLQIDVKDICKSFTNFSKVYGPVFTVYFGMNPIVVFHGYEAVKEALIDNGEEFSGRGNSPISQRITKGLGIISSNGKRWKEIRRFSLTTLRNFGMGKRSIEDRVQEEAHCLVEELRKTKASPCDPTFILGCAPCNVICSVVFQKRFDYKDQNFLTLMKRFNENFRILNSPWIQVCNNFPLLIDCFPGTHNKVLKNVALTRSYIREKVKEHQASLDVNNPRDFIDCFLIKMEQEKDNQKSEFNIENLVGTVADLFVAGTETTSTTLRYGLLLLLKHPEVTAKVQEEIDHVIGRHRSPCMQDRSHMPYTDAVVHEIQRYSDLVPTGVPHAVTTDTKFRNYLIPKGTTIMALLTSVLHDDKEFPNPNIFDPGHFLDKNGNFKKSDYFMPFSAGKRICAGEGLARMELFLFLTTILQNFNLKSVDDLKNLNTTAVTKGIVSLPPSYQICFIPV

[14] = Plasma concentration in athymic mouse plasma xenografted with human MCF7 cells at 100 mg/kg, po after 4 hrs; assay type: ADME, organism-based; parameters: dose 100 mg/kg, route oral
Outline: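 MCF-7 cells (5 × 10^6 in 50% cold HBSS/50% growth-factor-reduced Matrigel) implanted subcutaneously in the hindflank of 5−8-week-old female nude mice. When tumors reached 40−150 mg, mice received a single oral dose. Plasma exposure was measured after dosing, and scheduled takedown was at 4 h.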

[15] = Cmax in Beagle dog at 3 mg/kg, po; assay type: ADME, organism-based, Canis lupus familiaris; parameters: dose 3 mg/kg, route oral; conditions: in vivo; outline: as §2
[16] = Plasma concentration in athymic mouse plasma xenografted with human PC3 cells at 100 mg/kg, po after 16 hrs; assay type: ADME, organism-based, PC-3; parameters: dose 100 mg/kg, route oral
[17] = target: Dual specificity mitogen-activated protein kinase kinase 1 (Homo sapiens, UniProt Q02750); experiment: Inhibition of MEK1 (unknown origin)
Dual specificity mitogen-activated protein kinase kinase 1, sequence (Q02750 whole entry): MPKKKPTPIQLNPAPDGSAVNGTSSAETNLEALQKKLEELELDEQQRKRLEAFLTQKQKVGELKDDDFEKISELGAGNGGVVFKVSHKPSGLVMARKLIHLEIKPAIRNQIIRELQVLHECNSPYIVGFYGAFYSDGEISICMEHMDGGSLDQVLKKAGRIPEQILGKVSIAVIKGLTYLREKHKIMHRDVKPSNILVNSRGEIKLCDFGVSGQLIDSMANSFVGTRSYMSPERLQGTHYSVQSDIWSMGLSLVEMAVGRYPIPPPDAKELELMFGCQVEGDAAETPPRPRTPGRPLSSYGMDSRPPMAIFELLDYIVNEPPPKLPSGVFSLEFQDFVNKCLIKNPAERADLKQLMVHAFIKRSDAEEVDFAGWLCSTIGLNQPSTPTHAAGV

[18] = AUC (0 to infinity) in athymic nude mouse at 10 mg/kg, iv; assay type: ADME, organism-based; parameters: time infinity, dose 10 mg/kg, route intravenous; conditions: plasma; outline: as §2
[19] = target: DNA-dependent protein kinase catalytic subunit (Homo sapiens, UniProt P78527); experiment: Inhibition of DNA-PK (unknown origin)
DNA-dependent protein kinase catalytic subunit, sequence (P78527 whole entry): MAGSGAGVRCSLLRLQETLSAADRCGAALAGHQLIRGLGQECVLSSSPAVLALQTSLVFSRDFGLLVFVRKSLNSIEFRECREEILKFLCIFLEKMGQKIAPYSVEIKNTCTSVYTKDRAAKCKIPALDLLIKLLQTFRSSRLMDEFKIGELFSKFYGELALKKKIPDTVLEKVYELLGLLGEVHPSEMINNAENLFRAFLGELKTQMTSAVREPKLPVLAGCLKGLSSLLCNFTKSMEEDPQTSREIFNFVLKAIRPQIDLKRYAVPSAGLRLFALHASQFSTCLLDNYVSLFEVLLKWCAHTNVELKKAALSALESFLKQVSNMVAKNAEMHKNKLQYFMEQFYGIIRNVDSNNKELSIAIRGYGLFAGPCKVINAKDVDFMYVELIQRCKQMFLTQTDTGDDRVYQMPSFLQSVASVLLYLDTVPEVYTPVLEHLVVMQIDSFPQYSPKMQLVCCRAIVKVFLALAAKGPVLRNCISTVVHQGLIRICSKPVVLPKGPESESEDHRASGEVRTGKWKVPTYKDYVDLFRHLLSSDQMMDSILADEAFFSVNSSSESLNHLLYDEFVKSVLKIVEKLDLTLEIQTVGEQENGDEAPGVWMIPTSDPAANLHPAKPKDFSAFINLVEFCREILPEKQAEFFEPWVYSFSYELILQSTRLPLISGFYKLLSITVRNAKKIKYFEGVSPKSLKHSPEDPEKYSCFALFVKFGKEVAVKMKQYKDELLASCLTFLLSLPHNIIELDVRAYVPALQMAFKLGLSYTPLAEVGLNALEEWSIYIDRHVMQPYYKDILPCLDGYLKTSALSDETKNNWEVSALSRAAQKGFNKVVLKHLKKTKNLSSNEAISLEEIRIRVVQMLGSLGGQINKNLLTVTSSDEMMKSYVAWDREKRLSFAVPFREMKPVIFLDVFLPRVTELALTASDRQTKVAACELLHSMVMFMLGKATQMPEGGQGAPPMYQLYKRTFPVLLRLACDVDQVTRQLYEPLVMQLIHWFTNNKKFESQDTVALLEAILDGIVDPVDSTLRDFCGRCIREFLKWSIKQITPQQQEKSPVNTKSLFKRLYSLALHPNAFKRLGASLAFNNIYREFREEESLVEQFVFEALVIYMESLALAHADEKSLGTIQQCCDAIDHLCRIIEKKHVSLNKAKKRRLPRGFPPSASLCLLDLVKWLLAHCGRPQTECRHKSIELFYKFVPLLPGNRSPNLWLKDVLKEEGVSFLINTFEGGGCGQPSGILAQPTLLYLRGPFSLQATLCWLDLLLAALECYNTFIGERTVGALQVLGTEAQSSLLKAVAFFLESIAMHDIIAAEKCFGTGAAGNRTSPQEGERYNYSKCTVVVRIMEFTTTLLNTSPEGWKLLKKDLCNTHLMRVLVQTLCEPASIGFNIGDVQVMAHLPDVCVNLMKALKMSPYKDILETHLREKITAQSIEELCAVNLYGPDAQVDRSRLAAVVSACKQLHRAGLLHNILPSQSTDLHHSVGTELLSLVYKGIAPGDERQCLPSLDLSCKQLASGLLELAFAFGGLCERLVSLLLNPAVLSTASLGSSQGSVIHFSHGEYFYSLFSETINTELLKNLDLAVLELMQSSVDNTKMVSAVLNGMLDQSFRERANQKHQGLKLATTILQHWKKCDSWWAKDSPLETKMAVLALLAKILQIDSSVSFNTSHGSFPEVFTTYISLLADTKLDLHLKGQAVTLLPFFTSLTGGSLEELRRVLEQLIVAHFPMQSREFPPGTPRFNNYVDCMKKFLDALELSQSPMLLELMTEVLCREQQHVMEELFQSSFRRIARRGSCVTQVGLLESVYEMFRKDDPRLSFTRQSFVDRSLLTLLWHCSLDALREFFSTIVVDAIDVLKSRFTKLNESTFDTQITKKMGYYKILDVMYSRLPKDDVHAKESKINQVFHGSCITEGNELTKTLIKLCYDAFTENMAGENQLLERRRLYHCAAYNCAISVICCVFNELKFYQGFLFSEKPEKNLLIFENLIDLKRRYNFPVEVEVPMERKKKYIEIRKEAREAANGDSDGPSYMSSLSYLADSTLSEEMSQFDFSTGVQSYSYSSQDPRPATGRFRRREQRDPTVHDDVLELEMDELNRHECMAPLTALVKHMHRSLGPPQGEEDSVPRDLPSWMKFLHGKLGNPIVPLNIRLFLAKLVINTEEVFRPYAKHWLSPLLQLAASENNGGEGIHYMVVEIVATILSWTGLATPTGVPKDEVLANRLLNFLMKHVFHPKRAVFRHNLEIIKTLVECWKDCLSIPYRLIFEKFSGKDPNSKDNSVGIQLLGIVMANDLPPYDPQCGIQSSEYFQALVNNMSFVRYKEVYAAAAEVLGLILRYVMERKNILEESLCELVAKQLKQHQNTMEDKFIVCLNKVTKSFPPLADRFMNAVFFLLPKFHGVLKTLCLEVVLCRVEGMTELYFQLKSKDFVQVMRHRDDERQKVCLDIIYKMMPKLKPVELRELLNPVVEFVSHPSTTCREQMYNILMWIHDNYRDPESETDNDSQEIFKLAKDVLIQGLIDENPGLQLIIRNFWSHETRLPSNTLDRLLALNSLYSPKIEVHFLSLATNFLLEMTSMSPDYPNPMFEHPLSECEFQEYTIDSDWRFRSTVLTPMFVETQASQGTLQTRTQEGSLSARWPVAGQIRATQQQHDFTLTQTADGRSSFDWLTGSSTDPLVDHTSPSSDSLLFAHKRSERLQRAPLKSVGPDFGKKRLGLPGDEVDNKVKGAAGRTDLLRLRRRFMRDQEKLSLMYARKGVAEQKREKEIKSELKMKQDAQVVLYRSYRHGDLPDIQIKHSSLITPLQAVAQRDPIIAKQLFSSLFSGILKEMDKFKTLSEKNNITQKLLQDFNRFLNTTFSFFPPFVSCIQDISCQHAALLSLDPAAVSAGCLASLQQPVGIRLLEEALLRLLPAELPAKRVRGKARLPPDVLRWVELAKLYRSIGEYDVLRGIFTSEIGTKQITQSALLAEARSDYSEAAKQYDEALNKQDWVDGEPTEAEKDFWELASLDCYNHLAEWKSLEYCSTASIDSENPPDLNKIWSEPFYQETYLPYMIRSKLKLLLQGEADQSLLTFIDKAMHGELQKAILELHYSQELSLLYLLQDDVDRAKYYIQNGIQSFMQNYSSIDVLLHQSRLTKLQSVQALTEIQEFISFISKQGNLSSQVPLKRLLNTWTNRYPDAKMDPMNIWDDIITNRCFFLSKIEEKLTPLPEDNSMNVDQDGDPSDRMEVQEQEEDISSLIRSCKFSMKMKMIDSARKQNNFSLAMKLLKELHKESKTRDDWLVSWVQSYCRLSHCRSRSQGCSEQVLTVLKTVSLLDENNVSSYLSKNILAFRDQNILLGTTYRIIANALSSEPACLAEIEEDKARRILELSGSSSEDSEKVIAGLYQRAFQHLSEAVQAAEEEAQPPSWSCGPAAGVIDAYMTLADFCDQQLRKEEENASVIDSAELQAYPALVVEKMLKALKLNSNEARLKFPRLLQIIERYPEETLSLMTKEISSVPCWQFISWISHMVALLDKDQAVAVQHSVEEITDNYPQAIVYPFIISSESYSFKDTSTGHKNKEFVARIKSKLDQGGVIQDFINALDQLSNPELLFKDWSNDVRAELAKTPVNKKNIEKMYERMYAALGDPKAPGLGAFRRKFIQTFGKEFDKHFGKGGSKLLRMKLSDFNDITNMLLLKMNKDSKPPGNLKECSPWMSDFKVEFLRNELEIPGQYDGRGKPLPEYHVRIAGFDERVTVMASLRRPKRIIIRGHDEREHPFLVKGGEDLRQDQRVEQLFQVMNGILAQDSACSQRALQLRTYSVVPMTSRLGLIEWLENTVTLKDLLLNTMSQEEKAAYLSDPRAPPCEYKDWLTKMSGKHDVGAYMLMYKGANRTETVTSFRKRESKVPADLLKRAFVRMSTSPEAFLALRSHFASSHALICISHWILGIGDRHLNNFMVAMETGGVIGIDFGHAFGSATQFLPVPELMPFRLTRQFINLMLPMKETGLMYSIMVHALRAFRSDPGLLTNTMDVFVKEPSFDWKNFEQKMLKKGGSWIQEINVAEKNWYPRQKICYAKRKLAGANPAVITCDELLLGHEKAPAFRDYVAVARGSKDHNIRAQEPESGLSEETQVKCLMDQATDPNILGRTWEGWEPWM

[20] = test system: Mus musculus; experiment: In vivo inhibition of mTORC2-mediated phosphorylation of AKT at […] in human PC3 cells xenografted into athymic nude mouse at 100 mg/kg, po after 16 hrs by Western blotting analysis relative to control; assay type: functional; conditions: PC-3, 16 h; outline: as §4
[21] = target: Heat shock protein HSP 90-beta (Homo sapiens, UniProt P08238); experiment: Inhibition of HSP90 (unknown origin)
[22] = Tmax in athymic nude mouse at 10 mg/kg, po; assay type: ADME, organism-based; parameters: dose 10 mg/kg, route oral; conditions: in vivo
[23] = target: Casein kinase II (Homo sapiens, UniProt P19784+P67870+P68400); experiment: Inhibition of CK2 (unknown origin); assay type: protein-complex assay

concentration at 1 h [2]: 22 µM
bioavailability [4]: 25.6%
clearance [5]: 84.2 mL/min/kg
INH [8]: 24.6 µM
half-life [9]: 27 min
INH [13]: > 20 µM
concentration at 4 h [14]: 30.1 µM
Cmax [15]: 1.66 µM
concentration at 16 h [16]: 6.17 µM
IC50 [17]: > 3.5 µM
AUC(0-inf) [18]: 8 µM·h
IC50 [19]: 8.83 µM
IC50 [21]: > 3.5 µM
Tmax [22]: 30 min
IC50 [23]: > 10 µM
SMILES: Cc1c(C(=O)N2CCOc3ccc(-c4ccc(N)nc4)cc3C2)ccc(S(C)(=O)=O)c1F
inhibition in vivo at 100 mg/kg [1]: 88%
inhibition in vivo at 100 mg/kg [3]: 11%
Activity [6]: 2.8%
inhibition in vivo at 100 mg/kg [7]: 85%
inhibition in vivo at 100 mg/kg [10]: 93%
inhibition in vivo at 100 mg/kg [11]: 56%
inhibition in vivo at 100 mg/kg [12]: -3%
inhibition in vivo at 100 mg/kg [20]: 36%
